The values below come from article PMC8520056 (Asian Journal of Pharmaceutical Sciences, 2021).

In brackets after ≈: the same amount, converted by molar mass.

One data set relates to MDCK-MDR1 cells. Kind of data set: Cellular uptake of AG with P-gp inhibitors. Format: cell-based, canine. The settings on record: 100 µM AG, 200 µM γ-CD, 1% P-gp inhibitor, 37 °C, 90 min. A digest of the protocol:
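MDCK-MDR1 cells were grown in DMEM with 10% heat-inactivated FBS and 1% penicillin/streptomycin at 37 °C, 5% CO2. Cells were seeded at 5 × 10^5 cells/well and left to adhere overnight. At 80% confluence they were exposed for 90 min at 37 °C to 100 µM test compound, with or without 200 µM γ-CD plus 1% Tween 80, TPGS, P407 or Cremophor EL. Cells were washed three times in ice-cold PBS, lysed in 1% Triton X-100, and intracellular compound was measured by HPLC. […] Triplicates, mean ± SD.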

Data set [1] in a line: Physiologically based absorption modeling. On the set-up: species or system rat.
A short description of data set [2]: Transwell transport study in MDCK-MDR1 monolayer. The settings on record: dog. Format: in vitro ADME, canine. In short, it runs like this:
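MDCK-MDR1 cells were seeded at 5 × 10^5 cells/well on 0.4 µm polycarbonate inserts and cultured 7 d; medium was changed every other day, then daily after day 4. Only monolayers with TEER above 140 ohms were used. Monolayers were equilibrated 30 min in HBSS at 37 °C. […] Receiver samples were taken at 15–120 min for HPLC. Papp = (ΔR/Δt)/(S·C0), with S 4.71 cm2; the efflux ratio was calculated from Papp.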

The conditions of data set [3]: cited from earlier work.
A short description of data set [4]: Saturated solubility of AG-CDs binary formulations. Format: physicochemical. The settings on record: distilled water. A digest of the protocol: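 Binary complexes were made by grinding. γ-CD was dissolved in distilled water, compound added at 1:1 or 1:2 molar ratio, and the mix ground 2 h to a paste. The paste was dried at 50 °C under vacuum, pulverised and passed through an 80-mesh sieve.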

A short description of the next data set: Dissolution study. The settings on record: different pH media, 150 mg AG in 1000 ml, 75 rpm, 37 °C, up to 60 min. Format: physicochemical. In short, it runs like this:
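USP-type paddle method (Ch.P 2015 Apparatus II) at 75 rpm and 37 ± 0.5 °C. Medium was 1000 ml of distilled water, 0.1 mol/l HCl, pH 6.8 phosphate buffer or 1% SDS. Pure compound or formulations were added at 150 mg compound-equivalent. Aliquots were drawn at 5, 10, 15, 20, 30, 45 and 60 min and replaced with fresh medium. Samples were filtered through 0.45 µm and assayed by HPLC.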

A short description of data set [5]: In vivo pharmacokinetic study after oral administration. The settings on record: male, Sprague-Dawley, rat, plasma, 40 mg/kg. On the set-up: species or system Sprague-Dawley rats.
Where [6] appears, read: three-compartment model fitted to 5 mg/kg i.v. data of ref 35.

“D-α-Tocopherol polyethylene glycol succinate [TPGS]”: the “Cellular uptake of AG” value with MDCK-MDR1 cells worked out at 1.04 nmol/mg protein.

Turning to `C=C1CC[C@@H]2[C@](C)(CO)[C@H](O)CC[C@@]2(C)[C@@H]1C/C=C1/C(=O)OC[C@H]1O` [AG, Andrographolide], the “Dissolution rate (constant)” value in data set [1] (fitted to dissolution test result, pH 6.8 PBS) amounted to 148 µL/min/mg. For the same compound, in data set [1] (setting [6]), the “Central (compartment volume)” value was 1460 mL, the K10 was determined as 0.7518 h⁻¹, the K12 came out at 1.29 h⁻¹ and the K13 came out at 4.5125 h⁻¹. Further, in data set [1] (setting [6]), the K21 is 0.27 h⁻¹, the K31 was determined as 7.0938 h⁻¹, the “Periperal_2 (compartment volume)” value amounted to 1000 mL and the “Peripheral_1 (compartment volume)” value worked out at 6000 mL. In data set [2], the Papp A→B at 120 min, 20 µM was found to be 0.47 ± 0.04 ×10⁻⁶ cm/s; the apparent permeability from basolateral to apical (Papp B→A) at 120 min, 20 µM worked out at 4.9 ± 0.05 ×10⁻⁶ cm/s; the efflux ratio at 120 min, 20 µM is 10.4. Moreover, in data set [3], the “Unbound fraction (plasma)” value is given as 0.35. Also, the concentration in solution in data set [4] (solubility) was 74.6 µg/mL (≈ 213 µM). The “AG released (dissolution)” value in “Dissolution study” is 17%. In data set [5], the AUC(0-inf) turned out to be 426 ± 76.8 ng·h/mL, the area under the curve AUC(0-t) is 351 ± 56.5 ng·h/mL, the concentration peaked (Cmax) at 57.8 ± 14.8 ng/mL and the Tmax is 1.33 ± 0.52 h. In data set [5], this compound gave a half-life of 9.72 ± 1.38 h and a k el of 2e-05 s⁻¹.
